# Published values of several laboratories.
# Each line is one published result; the experiments were not run side by side.
# Target: Serine/threonine-protein kinase MRCK beta (CDC42BPB, Homo sapiens, UniProt Q9Y5S2)
Structure (SMILES),test,conditions,measurement,result
O=C(Nc1cccnn1)N1CCC(=Cc2cccc(Oc3ccc(C(F)(F)F)cn3)c2)CC1,"cell-free assay, competition with immobilised ligand",1 µM,remaining binding,100%
CC/C(=N\NC(=O)NCc1cccc(O)c1)c1ccc(O)c(C)c1O,"enzyme activity, inhibitor",0.1 µM,inhibition,84.3%
CNCc1ccccc1-c1csc([C@H](C)Nc2nc(C)nc3cc(OC)c(OC)cc23)c1,"cell-free assay, competition with immobilised ligand",1 µM,remaining binding,100%
Cc1ccc(Nc2nccc(N(C)c3ccc4c(C)n(C)nc4c3)n2)cc1S(N)(=O)=O,"enzyme activity, inhibitor",0.3 µM,inhibition,9%
O=c1cc(-c2cccc3c2Sc2ccccc2S3)oc(N2CCOCC2)c1,"enzyme activity, inhibitor",0.5 µM,remaining activity,103%
CCN(CC)c1ccc(C2=NNC(=O)CC2C)cc1[N+](=O)[O-] (centres unmarked),"enzyme activity, inhibitor",10 µM,remaining activity,101%
Cc1noc([C@H]2C[C@@H](c3ccc(C(F)(F)F)cc3)CN(C(=O)N3CCS(=O)(=O)C3)C2)n1,"cell-free assay, competition with immobilised ligand",1 µM,remaining binding,100%
COc1cc2ncnc(Nc3ccc(Oc4ccccc4)c(C)c3C)c2cc1OC,"enzyme activity, inhibitor",1 µM,inhibition,2%
CCCCNc1ncc2c(-c3ccc(F)cc3)nn(C[C@H]3CC[C@H](N)CC3)c2n1,"target engagement in cells, inhibitor, chemoproteomics",20 mM,inhibition,3.6%
O=C(Nc1cnn(-c2csc(C(=O)NC3COC3)c2)c1)Nc1c(F)cccc1Cl,"enzyme activity, inhibitor",5 µM,remaining activity,89%
Cc1c(C(=O)O)cc(-c2ccc(C3CCNCC3)cc2)c2ccc(-c3ccc(C(F)(F)F)cc3)cc12,"cell-free assay, competition with immobilised ligand",1 µM,remaining binding,100%
CCCOc1ccc(OC)c(F)c1C(=O)c1ccc(C(=O)N[C@@H]2CNC[C@H]2NC(=O)c2ccc3[nH]ncc3c2)cc1,"enzyme activity, inhibitor",10 µM,remaining activity,0%
CNC(=O)c1cc(Oc2ccc(NC(=O)Nc3ccc(Cl)c(C(F)(F)F)c3)cc2)ccn1,"enzyme activity, inhibitor",0.3 µM,inhibition,12%
O=C(NC[C@@H]1[C@H]2CN(C(=O)OCc3cc(C(F)(F)F)cc(C(F)(F)F)c3)C[C@@H]12)c1ccc2[nH]nnc2c1,"cell-free assay, competition with immobilised ligand",1 µM,remaining binding,100%
Cc1cnc(NC2CCOCC2)nc1-n1cnc(C(=O)NC(CN)c2cc(F)cc(Cl)c2)c1 (centres unmarked),"enzyme activity, inhibitor, radiometric",1 µM,remaining activity,59%
COc1cccc(CNC(=O)c2nc3scc(COCc4ccc(C(=O)O)cc4)c3c(=O)[nH]2)c1,"cell-free assay, competition with immobilised ligand",1 µM,remaining binding,99.5%
O=C1c2ccccc2-c2n[nH]c3cccc1c23,"enzyme activity, inhibitor",0.5 µM,activity vs control,97.2%
CC(C)(C)c1nc2c(s1)c1nc(N)ncc1c1ccc(NS(=O)(=O)c3c(F)cccc3F)c(F)c12,"enzyme activity, inhibitor, radiometric",1 µM,remaining activity,100%
O=c1c2ccccc2[nH]c(=S)n1CCN1CCC(=C(c2ccc(F)cc2)c2ccc(F)cc2)CC1,"enzyme activity, inhibitor",0.5 µM,remaining activity,106%
Cc1ccc(NC(=O)c2ccc(C)c(C(F)(F)F)c2)cc1C#Cc1nn(C2CCC(O)CC2)c2ncnc(N)c12 (centres unmarked),cell-free assay,10 µM,remaining signal,87%
Nc1ncnc2occ(-c3ccc(NC(=O)Nc4cc(C(F)(F)F)ccc4F)cc3)c12,"enzyme activity, inhibitor",20 µM,remaining activity,33%
CCN(CC)CCNC(=O)c1c(C)[nH]c(/C=C2\C(=O)Nc3ccc(F)cc32)c1C,"enzyme activity, inhibitor",0.3 µM,inhibition,8%
CS(=O)(=O)c1cc(C2(NC(=O)c3cncc4c3cnn4-c3ccc(F)cc3)CC2)ccn1,"cell-free assay, competition with immobilised ligand",1 µM,remaining binding,100%
CCN(CC)CCNC(=O)c1c(C)[nH]c(/C=C2\C(=O)Nc3ccc(Cl)cc32)c1C,"enzyme activity, inhibitor",0.5 µM,remaining activity,96.1%
O=C(NS(=O)(=O)c1ccc(NCC2CCOCC2)c([N+](=O)[O-])c1)c1ccc(N2CCN(Cc3ccc(C(F)(F)F)cc3-c3ccc(Cl)cc3)CC2)cc1Oc1cnc2[nH]ccc2c1,"cell-free assay, competition with immobilised ligand",1 µM,remaining binding,94%
c1ccc(CNc2nc(N3CCOc4ccccc43)nc3c2CCCC3)cc1,"target engagement in cells, inhibitor, chemoproteomics",20 mM,inhibition,-0.5%
